Data published in paper PMC5394958 (Haematologica, 2016).
“And” between values parts separate entries of the source, which are not always exact repeats. Equal values may be shown once. Read-outs that look alike come from different tables or passages of the source.

Assays:
T315I BCR-ABL1 mutation = details: cited from earlier work
TIE2 [1] = details: cited from earlier work
BCR-ABL1 or FLT3 [2] = test: Ex vivo incubation of patient whole blood, phosphorylation of CRKL or FLT3; assay type: cell-based; details: Homo sapiens, read-out: IC50 for inhibition of phosphorylation
In short: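 Predose screening whole blood from TKI-resistant CML or AML patients was incubated with test compound ex vivo. Mononuclear cells were then fixed and permeabilized. Phosphorylation of CRKL or FLT3 was measured, with pCRKL read by flow cytometry. IC50 for inhibition of phosphorylation was determined per evaluable sample.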

BCR-ABL1 T315I = details: cited from earlier work
[3] = Phase 1 safety: adverse events; assay type: in vivo, human
In short: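 First-in-human, multicenter, single-arm oral study in 57 patients, given daily in 28-day cycles. Powder-in-capsule doses escalated from 57 mg QD to 1200 mg QD over 11 cohorts, doubling between the initial single-patient cohorts. Titration was accelerated 3+3, switching to standard 3+3 at grade ≥2 AEs. Tablet cohorts followed, up to 200 mg BID. AEs were graded by NCI CTC v3.0, and DLTs were assessed in cycle 1.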

c-ABL1 = details: cited from earlier work
[4] = Plasma pharmacokinetics after multiple oral doses; assay type: in vivo, human; details: for Tmax: median Tmax
acute myeloid leukemia = test: Clinical response in AML patients; assay type: in vivo, human; details: 5 patients with AML
In short: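 Relapsed or refractory AML patients (ECOG ≤1) received oral drug daily in continuous 28-day cycles. Powder-in-capsule dosing ran from 57 mg QD up to 1200 mg QD, and tablets from 100 mg. Intra-patient dose escalation was allowed. Disease response was assessed locally every 3 cycles by standard criteria.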

BCR-ABL1 or FLT3 [5] = test: Pharmacodynamics in dosed patients: pCRKL / pSTAT5 in blood cells; assay type: in vivo, human; details: of 45 patients with evaluable samples
chronic myeloid leukemia [6] = test: Clinical response in CML patients; assay type: in vivo, human
[7] = Human plasma protein binding; assay type: in vitro ADME
TRKA = details: cited from earlier work
[8] = assay type: in vivo, human
TRKB = details: cited from earlier work
TIE2 [9] = test: Plasma angiopoietin 2; assay type: in vivo, human; details: Day 22 compared to baseline
chronic myeloid leukemia [10] = details: CP-CML patients; cited from earlier work

**Q.** For `Cc1ccc(C(=O)Nc2ccc(CN3CCN(C)CC3)c(C(F)(F)F)c2)cc1C#Cc1cnc2cccnn12` [ponatinib], which “effectiveness against the T315I mutation” value (T315I BCR-ABL1 mutation) is on record?
**A.** The value was “effective”.

**Q.** For `Cc1cn(-c2cc(NC(=O)c3ccc(C)c(Nc4nccc(-c5cccnc5)n4)c3)cc(C(F)(F)F)c2)cn1` [nilotinib], which “effectiveness against the T315I BCR-ABL1 mutation” value (T315I BCR-ABL1 mutation) is on record?
**A.** Its value is “not effective”.

**Q.** For `COc1cc(Nc2c(C#N)cnc3cc(OCCCN4CCN(C)CC4)c(OC)cc23)c(Cl)cc1Cl` [bosutinib], which “effectiveness against the T315I BCR-ABL1 mutation” value (T315I BCR-ABL1 mutation) is on record?
**A.** The value was “not effective”.

**Q.** For `CNC(=O)c1cc(Oc2ccc(NC(=O)Nc3cc(C(C)(C)C)nn3-c3ccc4ncccc4c3)c(F)c2)ccn1` [rebastinib], which IC50 (TIE2 [1]) is on record?
**A.** Its IC50 is 0.058 nM.

**Q.** What about the IC50 (BCR-ABL1 or FLT3 [2]) of the same compound?
**A.** Its IC50 is < 200 nM.

**Q.** And the “efficacy in mouse model” value (BCR-ABL1 T315I)?
**A.** Its value is “effective”.

**Q.** What about the “patients with DLT in first cycle” value ([3]; 200 mg BID tablet) of the same compound?
**A.** Its value is 2 n.

**Q.** And the “patients with DLT in first cycle” value ([3]; 1200 mg QD PIC)?
**A.** Its value is 1 n.

**Q.** And the SAE muscular weakness ([3]; N=57)?
**A.** Its SAE muscular weakness is 4 patients.

**Q.** What about the “patients with AEs suggestive of nervous system disorders, any grade” value ([3]; N=57) of the same compound?
**A.** The value was 33%.

**Q.** What about the “patients with Grade 3 or 4 AE” value ([3]; N=57) of the same compound?
**A.** Its value is 34 patients.

**Q.** And the “patients with SAEs related to study treatment” value ([3]; N=57)?
**A.** The value was 18 patients.

**Q.** What about the “patients with musculoskeletal disorders of all grades” value ([3]; N=57) of the same compound?
**A.** The value was 22 patients.

**Q.** What about the “patients with serious adverse events (SAEs)” value ([3]; N=57) of the same compound?
**A.** Its value is 34 patients.

**Q.** And the “patients with visual abnormalities” value ([3]; N=57)?
**A.** The value was 19 patients.

**Q.** What about the “treatment-related SAE” value ([3]; dose levels below 300 mg BID (PIC) and 100 mg QD (tablet)) of the same compound?
**A.** Its value is “No treatment-related SAE”.

**Q.** And the “CML patients with AEs suggestive of potential ≥Grade 3 cardiomyopathy” value ([3]; in vivo)?
**A.** Its value is 4 patients.

**Q.** What about the Dose-limiting toxicities ([3]; in vivo) of the same compound?
**A.** Its Dose-limiting toxicities is “dysarthria, muscle weakness, and peripheral neuropathy”.

**Q.** What about the “patients discontinued due to musculoskeletal disorders” value ([3]; in vivo) of the same compound?
**A.** The value was 2 patients.

**Q.** What about the “patients with at least one AE of any grade” value ([3]; in vivo) of the same compound?
**A.** The value was 57 (100%) patients (%).

**Q.** And the deaths deemed related ([3]; n=8 deaths)?
**A.** The deaths deemed related was “none”.

**Q.** And the “patients with visual abnormalities first reported during Cycle 1” value ([3]; of 19)?
**A.** Its value is 10 patients.

**Q.** And the “patients with Grade 3 musculoskeletal events” value ([3]; of 22)?
**A.** The value was 13 patients.

**Q.** And the “patients with musculoskeletal disorders during Cycle 1” value ([3]; of 22)?
**A.** Its value is 14 patients.

**Q.** What about the “patients with Grade 3 AESI possibly or probably related” value ([3]; of 27 additional patients at 150 mg BID) of the same compound?
**A.** Its value is 18 patients.

**Q.** And the “maximum tolerated dose (MTD)” value ([3]; tablets, twice daily (BID))?
**A.** Its value is 150 mg.

**Q.** What about the IC50 (c-ABL1) of the same compound?
**A.** Its IC50 is 0.7 nM.

**Q.** What about the “free drug in circulation” value ([4]; at 200 ng/mL, based on plasma protein binding) of the same compound?
**A.** The value was ~ 1.3 nM.

**Q.** And the “Bioavailability, formulated tablets compared to unformulated capsules” value ([4]; human, plasma, oral)?
**A.** Its value is 3- to 4 fold.

**Q.** And the “Exposure, tablets compared to PIC” value ([4]; human, plasma, oral)?
**A.** The value was “approximately 3 fold”.

**Q.** And the half-life ([4]; human, plasma, oral)?
**A.** Its half-life is 12 to 15 h.

**Q.** And the “initial distribution phase from Tmax” value ([4]; human, plasma, oral)?
**A.** The value was 6–8 hours postdose.

**Q.** And the “trough concentrations as % of Cmax” value ([4]; human, plasma, oral)?
**A.** Its value is 10–20%.

**Q.** What about the Tmax ([4]; human, plasma, oral, PIC) of the same compound?
**A.** Its Tmax is 2 h.

**Q.** And the Tmax ([4]; human, plasma, oral, tablets)?
**A.** Its Tmax is 1 to 1.5 h.

**Q.** What about the Average plasma levels ([4]; ~1–4 hours postdose, 150 mg BID) of the same compound?
**A.** Its Average plasma levels is 200 ng/mL and 360 nM.

**Q.** And the “AML patients with a response” value (acute myeloid leukemia)?
**A.** Its value is “None”.

**Q.** What about the “patients with significant (>50%) inhibition of phosphorylation of CRKL and/or STAT5” value (BCR-ABL1 or FLT3 [5]) of the same compound?
**A.** Its value is 20 patients.

**Q.** And the “patients with complete cytogenetic response” value (chronic myeloid leukemia [6]; T315I)?
**A.** Its value is 1 patients.

**Q.** And the “patients with complete hematologic response” value (chronic myeloid leukemia [6]; T315I)?
**A.** The value was 4 patients.

**Q.** What about the “patients with major molecular response” value (chronic myeloid leukemia [6]; T315I) of the same compound?
**A.** Its value is 2 patients.

**Q.** What about the “patients with minor cytogenetic response” value (chronic myeloid leukemia [6]; T315I) of the same compound?
**A.** The value was 3 patients.

**Q.** What about the “patients with minor hematologic response” value (chronic myeloid leukemia [6]; T315I) of the same compound?
**A.** The value was 0 patients.

**Q.** What about the “patients with partial cytogenetic response” value (chronic myeloid leukemia [6]; T315I) of the same compound?
**A.** The value was 1 patients.

**Q.** What about the “patients with partial hematologic response” value (chronic myeloid leukemia [6]; T315I) of the same compound?
**A.** The value was 3 patients.

**Q.** And the “patients with complete hematologic response” value (chronic myeloid leukemia [6]; fifty evaluable)?
**A.** Its value is 8 patients.

**Q.** What about the “patients with minor hematologic response” value (chronic myeloid leukemia [6]; fifty evaluable) of the same compound?
**A.** Its value is 3 patients.

**Q.** And the “patients with partial hematologic response” value (chronic myeloid leukemia [6]; fifty evaluable)?
**A.** Its value is 4 patients.

**Q.** What about the “overall cytogenetic response rate of CML patients” value (chronic myeloid leukemia [6]; human, in vivo) of the same compound?
**A.** Its value is 21%.

**Q.** What about the complete hematologic responses (chronic myeloid leukemia [6]; in 40 evaluable CML patients) of the same compound?
**A.** Its complete hematologic responses is “Eight”.

**Q.** And the “patients with complete cytogenetic response” value (chronic myeloid leukemia [6]; of 37 evaluable)?
**A.** Its value is 2 patients.

**Q.** What about the “patients with cytogenetic response” value (chronic myeloid leukemia [6]; of 37 evaluable) of the same compound?
**A.** The value was 8 patients.

**Q.** What about the “patients with minor cytogenetic response” value (chronic myeloid leukemia [6]; of 37 evaluable) of the same compound?
**A.** Its value is 4 patients.

**Q.** What about the “patients with partial cytogenetic response” value (chronic myeloid leukemia [6]; of 37 evaluable) of the same compound?
**A.** Its value is 2 patients.

**Q.** And the “patients with molecular response (major molecular response)” value (chronic myeloid leukemia [6]; of 40 evaluable)?
**A.** Its value is “Four”.

**Q.** And the fraction unbound [7]?
**A.** Its fraction unbound is 0.0035.

**Q.** And the IC50 (TRKA)?
**A.** The IC50 was 0.17 nM.

**Q.** What about the “patients with nervous system disorders” value ([8]; high Cmax subgroup) of the same compound?
**A.** The value was 13 patients.

**Q.** What about the “patients with nervous system disorders” value ([8]; low Cmax subgroup) of the same compound?
**A.** Its value is 7 patients.

**Q.** And the “patients with nervous system disorders” value ([8]; middle Cmax subgroup)?
**A.** Its value is 5 patients.

**Q.** And the IC50 (TRKB)?
**A.** The IC50 was 0.42 nM.

**Q.** And the “patient samples with ANG2 increases” value (TIE2 [9])?
**A.** The value was 19/20.

**Q.** For `COC(=O)C[C@](O)(CCCC(C)(C)O)C(=O)O[C@@H]1C(OC)=C[C@]23CCCN2CCc2cc4c(cc2[C@H]13)OCO4` [omacetaxine mepesuccinate], which cytogenetic responses (chronic myeloid leukemia [10]) is on record?
**A.** The cytogenetic responses was ~ 20%.
